In PubChem BioAssay:
Calls of active or inactive are those of the source.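 The calls were made as follows, unless noted: active = fluorescence slope higher than the sample average by over 3 SD (cut at about -0.22 in these data, passing the limit was not always enough); inactive = the rest.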

Key:
[1] = inhibitors of TNFa-induced NFkB p65 translocation, primary screen, imaging, HUVEC, MLSMR starter and 10KST1 sets (AID 438;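 active = inhibition above 20% together with a positive visual image hit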;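 also: compound added about 3h40 before a 20 min TNFalpha stimulation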;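 as to inhibition: signal is the nuclear over cytoplasmic p65 intensity ratio per well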); conditions: HUVEC TNFa-induced p65 nuclear translocation; cell count: measured here: nuclei count (cytotoxicity indicator), at 2.08 µM; inhibition: at 2 µM, stronger effect = higher value, 0% TNFa-plus-vehicle, 100% no-TNFa wells
[2] = inhibitors of mutant huntingtin aggregation, primary screen, imaging, exon1htt(103Q)mCFP cells, high-content imaging (AID 483;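 active = visual image review flags a hit and inhibition of aggregation exceeds 20%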;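 also: compound exposure lasted 3 days before fixation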;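 as to nuclei count: percent of the per-plate median nuclei count of sample wells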); conditions: exon1htt(103Q)mCFP cell line, aggregate imaging, at 2 µM; inhibition of aggregation: stronger effect = higher value; nuclei count: measured here: cell count, toxicity
[3] = inhibitors of E-selectin induction by TNFa, primary screen, imaging, HUVEC, immunofluorescence, MLSMR starter and 10KST1 sets (AID 487;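 active = visually confirmed hit in the image check and inhibition above 20%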;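 as to inhibition: signal is fraction of cell area covered by stained E-selectin grains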;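 as to nuclei count: 100% = median nuclei count of all wells on the same plate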); conditions: HUVEC TNFalpha-induced E-selectin immunofluorescence imaging, at 2 µM; inhibition: stronger effect = higher value; nuclei count: measured here: cell number, toxicity
[4] = target: Voltage-gated potassium channel subunit beta-2 (Rattus norvegicus) (UniProt P62483); assay: KvBeta enzyme negative modulators, primary screen, biochemical, NADPH fluorescence (AID 622); conditions: recombinant KvBeta, 4-cyanobenzaldehyde reduction, at 10 µM, stronger effect = higher value;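 also: slope of raw intensity against log time taken from 70 to 1610 s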
Sequence of Voltage-gated potassium channel subunit beta-2 (Rattus norvegicus) (P62483 whole entry, looked up): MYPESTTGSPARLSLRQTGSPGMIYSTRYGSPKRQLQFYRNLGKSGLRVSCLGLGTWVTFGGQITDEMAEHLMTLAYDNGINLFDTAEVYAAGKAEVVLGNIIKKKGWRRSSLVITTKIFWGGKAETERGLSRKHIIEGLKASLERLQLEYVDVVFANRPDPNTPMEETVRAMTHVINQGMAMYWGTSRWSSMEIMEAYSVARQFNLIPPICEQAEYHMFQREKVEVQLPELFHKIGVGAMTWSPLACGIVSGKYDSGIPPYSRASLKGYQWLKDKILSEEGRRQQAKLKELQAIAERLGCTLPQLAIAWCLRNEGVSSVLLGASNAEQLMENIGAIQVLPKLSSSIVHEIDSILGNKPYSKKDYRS

[5] = target: Voltage-gated potassium channel subunit beta-2 (Rattus norvegicus) (UniProt P62483); assay: KvBeta positive modulators, primary screen, biochemical, NADPH fluorescence (AID 623;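 active = NADPH fluorescence slope more negative than the mean of all samples by about 3 SD, 99.7% confidence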;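 also: fluorescence intensity change per second fitted from 20 to 320 s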); conditions: Recombinant KvBeta, NADPH fluorescence decrease slope, 10 min; at 10 µM; stronger effect = lower value
[6] = target: Alpha-2C adrenergic receptor (Homo sapiens) (UniProt P18825); assay: modulators of alpha2C/GIRK thallium flux, primary screen, cell-based, HEK293 alpha2C/GIRK1/2 (AID 624;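 active = fluorescence slope after compound addition differing from the mean of all screened samples at 99.7% confidence, in either direction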;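 also: slope of fluorescence ratio to pre-addition baseline per second over 15 to 24 s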); conditions: thallium flux BTC fluorescence, at 10 µM, actives lie on both sides
Sequence of Alpha-2C adrenergic receptor (Homo sapiens) (P18825 whole entry, looked up): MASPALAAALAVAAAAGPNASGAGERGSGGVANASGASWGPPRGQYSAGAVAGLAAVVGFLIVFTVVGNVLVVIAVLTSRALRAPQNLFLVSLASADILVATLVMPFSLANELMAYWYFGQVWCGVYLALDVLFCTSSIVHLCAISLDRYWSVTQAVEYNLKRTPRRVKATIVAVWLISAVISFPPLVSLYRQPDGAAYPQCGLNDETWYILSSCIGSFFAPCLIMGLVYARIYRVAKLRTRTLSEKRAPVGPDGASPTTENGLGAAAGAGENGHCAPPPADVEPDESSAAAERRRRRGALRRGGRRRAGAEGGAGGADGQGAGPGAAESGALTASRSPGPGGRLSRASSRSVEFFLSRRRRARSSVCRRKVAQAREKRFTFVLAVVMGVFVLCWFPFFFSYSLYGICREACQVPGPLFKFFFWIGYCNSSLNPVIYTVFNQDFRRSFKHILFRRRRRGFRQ

[7] = inhibitors of larval lipid processing in zebrafish, primary screen, whole organism, PED6 fluorescence, gall bladder and intestine (AID 686;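 active = a full or partial loss of lipid-probe fluorescence in the fish gall bladder, intestine or both, judged by eye; inactive = no fluorescence loss, or compound toxic to the fish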;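 also: larvae 5 to 7 days old with five fish per well; signal comes from phospholipase A2 cleavage of quenched PED6 carried via bile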); conditions: Zebrafish larvae PED6 lipid processing, fluorescence scoring; screened at 20 µM (by protocol)
Method in brief: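 Incubation: overnight exposure of larvae to compound plus PED6 / Test system: live zebrafish larvae aged 5-7 days, whole organism / Amount: 5 larvae per well / Read-out basis: visual per-well fluorescence inhibition score / Signal: visual fluorescence microscopy scoring of gall bladder, gut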

[8] = inhibitors of Sendai virus-induced IRF3 signaling, primary screen, TLR/RLR signaling modifier project, cell-based, Sendai virus stimulus, luciferase, 10K MLSCN set (AID 602276;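 active = inhibition at or above 50% at 10 µM; inactive = inhibition below 50%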;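 also: firefly luciferase from ISG56 promoter only with Renilla not read in this screen; 0% = Sendai virus plus DMSO and 100% = medium plus DMSO without virus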); conditions: HEK293 RL24 IRF3 luciferase reporter, at 10 µM, stronger effect = higher value
[9] = inhibitors of poly I:C-induced TLR3 signaling, primary screen, cell-based, poly I:C stimulus, luciferase, 10K MLSCN set (AID 602277;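 active = inhibition of the reporter signal at or above 50%; inactive = inhibition below 50%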); conditions: HEK293-TLR3 RL24 IRF3 luciferase reporter, at 10 µM, stronger effect = higher value

Compound | cell count [1] | inhibition [1] | inhibition of aggregation [2] | nuclei count [2] [%] | inhibition [3] | nuclei count [3] [%] | fluorescence slope [4] | NADPH fluorescence slope [5] | slope [6] | outcome [7] | inhibition [8] | inhibition [9]
Cc1oc2c(c1C(=O)NCc1ccccc1)CCCC2 | 437 | 1.3% (inactive) | -13.6% (inactive) | 108 | 4.8% (inactive) | 130 | -0.464 (inactive) | -4.8e-05 (inactive) | 0.00391 (inactive) | inactive | 9.63% (inactive) | 4.5% (inactive)
NC(=O)c1ccsc1NC(=O)COC(=O)Cc1ccsc1 | 246 | -18.9% (inactive) | 17.1% (inactive) | 81 | 26.2% (inactive) | 75.6 | -0.453 (inactive) | -4.6e-05 (inactive) | 0.00509 (inactive) | inactive | 9.36% (inactive) | 10.7% (inactive)
CCOC(=O)c1cnc(-n2nc(C)cc2C)nc1N1CC(C)OC(C)C1 (stereo not given) | 654 | -15.5% (inactive) | 29.7% (inactive) | 69.8 | -1.6% (inactive) | 96.9 | -0.411 (inactive) | -3.9e-05 (inactive) | 0.00483 (inactive) | inactive | -6.36% (inactive) | 6.34% (inactive)
COc1cc2c(cc1OC)C(/C(C#N)=N\O)=NC(C)(C)C2 | 635 | -39.6% (inactive) | 2.8% (inactive) | 107 | 33% (inactive) | 96.2 | -0.432 (inactive) | -2e-05 (inactive) | 0.0058 (inactive) | inactive | 13.5% (inactive) | 13.6% (inactive)
COCCN1C=C(C(=O)OC)C(c2cc3c(cc2Br)OCO3)C(C(=O)OC)=C1 | 629 | -7.8% (inactive) | 1.1% (inactive) | 112 | 48.4% (inactive) | 46.8 | -0.377 (inactive) | -6e-05 (inactive) | 0.00391 (inactive) | inactive | 13.3% (inactive) | 20.6% (inactive)
CCOC(=O)Cc1csc(NC(=O)c2cccc(OC)c2)n1 | 395 | 5.8% (inactive) | -28.7% (inactive) | 97 | -15.2% (inactive) | 113 | -0.459 (inactive) | -3.2e-05 (inactive) | 0.00478 (inactive) | inactive | 4.13% (inactive) | -6.24% (inactive)
CCCn1c(=O)c(C(=O)NCc2ccccn2)c(O)c2ccccc21 | 345 | 4.2% (inactive) | -20.9% (inactive) | 111 | -32.3% (inactive) | 108 | -0.403 (inactive) | -9e-05 (inactive) | 0.00521 (inactive) | inactive | -22.2% (inactive) | -53.3% (inactive)
CC(C)n1nnnc1SCC(=O)Nc1ccccc1N1CCOCC1 | 539 | -8% (inactive) | -6.6% (inactive) | 104 | -38.2% (inactive) | 112 | -0.451 (inactive) | -6.8e-05 (inactive) | 0.00614 (inactive) | inactive | 10.2% (inactive) | 11.6% (inactive)
O=C(Nc1cc(C(F)(F)F)ccc1N1CCCC1)c1ccc2c(c1)OCO2 | 215 | 6.7% (inactive) | 16.7% (inactive) | 84.5 | -54.9% (inactive) | 103 | -0.461 (inactive) | -2e-05 (inactive) | 0.00354 (inactive) | inactive | 13% (inactive) | 24.5% (inactive)
COc1ccccc1CNC(=O)C(C)NS(=O)(=O)c1ccccc1 (stereo not given) | 295 | -11.3% (inactive) | -13.2% (inactive) | 107 | -11.2% (inactive) | 78 | -0.406 (inactive) | 2.3e-06 (inactive) | 0.00647 (inactive) | inactive | -0.773% (inactive) | 1.85% (inactive)
CS(=O)(=O)N(CC(=O)N1CCCCCC1)c1ccc(Br)cc1 | 485 | -38.8% (inactive) | 20.1% (inactive) | 81.6 | 13.3% (inactive) | 95.6 | -0.353 (inactive) | -5.4e-05 (inactive) | 0.00619 (inactive) | inactive | 15.8% (inactive) | 16% (inactive)
CCOc1ccccc1N1CC(O)=C(c2nc3ccccc3s2)C1=N | 348 | -0.8% (inactive) | 0.2% (inactive) | 97.7 | -69.5% (inactive) | 92 | -0.291 (inactive) | -3.9e-05 (inactive) | 0.00531 (inactive) | inactive | -19.5% (inactive) | 55.4% (active)
C(=N\n1cnnc1)/c1cccc(OCCOc2ccccc2)c1 | 237 | 7.1% (inactive) | 0% (inactive) | 96 | -33.2% (inactive) | 108 | -0.351 (inactive) | -3.7e-05 (inactive) | 0.00586 (inactive) | inactive | -29.6% (inactive) | -51.4% (inactive)
COc1ccc2c3c(c(=O)oc2c1OCC(N)=O)CCCC3 | 609 | -3.8% (inactive) | -17.4% (inactive) | 111 | -29.2% (inactive) | 102 | -0.0534 (active) | -8.5e-06 (inactive) | 0.00487 (inactive) | inactive | 14% (inactive) | 2.31% (inactive)
CN(C)C(=O)COc1ccc2cc(-c3ccccc3)c(=O)oc2c1 | 300 | -4% (inactive) | 14.5% (inactive) | 89.5 | -75.1% (inactive) | 146 | -0.00785 (inactive) | 0 (inactive) | 0.0053 (inactive) | inactive | -24.2% (inactive) | 98.1% (active)
Cc1c(Cl)cccc1NC(=O)CCN1CCCCCC1 | 221 | 14.6% (inactive) | -8.7% (inactive) | 90.4 | -108% (inactive) | 143 | -0.414 (inactive) | -3.3e-05 (inactive) | 0.00752 (inactive) | inactive | 13.4% (inactive) | 20.3% (inactive)
COc1ccc(NC(=O)CSc2ccccn2)cc1OC | 554 | -42.2% (inactive) | 5.1% (inactive) | 107 | 10.4% (inactive) | 88.2 | -0.384 (inactive) | -1.5e-05 (inactive) | 0.00501 (inactive) | inactive | -19.5% (inactive) | -27.7% (inactive)
CCC(C(=O)NC(C)CCc1ccco1)n1nc(C)n2c(cc3occc32)c1=O (stereo not given) | 488 | 6% (inactive) | -13.2% (inactive) | 84.5 | -121% (inactive) | 98.3 | -0.475 (inactive) | -2e-05 (inactive) | 0.00405 (inactive) | inactive | 2.28% (inactive) | 2.25% (inactive)
CC1CC(C)CN(c2nc3c(c(=O)[nH]c(=O)n3C)n2CCCSc2nc3ccccc3s2)C1 (stereo not given) | 383 | -4.3% (inactive) | 33.6% (inactive) | 97.2 | -83.6% (inactive) | 107 | -0.445 (inactive) | -5e-05 (inactive) | 0.00577 (inactive) | inactive | 10.4% (inactive) | 11.5% (inactive)
CCn1c(SCC(N)=O)nnc1-c1ccc(S(=O)(=O)N2CCN(C)CC2)cc1 | 736 | -10.2% (inactive) | -23.3% (inactive) | 118 | -11.3% (inactive) | 129 | -0.396 (inactive) | -1.7e-05 (inactive) | 0.00446 (inactive) | inactive | -10.4% (inactive) | -10.4% (inactive)
O=C(CN(Cc1ccc(F)cc1)C(=O)c1ccco1)NCc1ccc(F)cc1 | 357 | 6.8% (inactive) | 7% (inactive) | 90.9 | -382% (inactive) | 130 | -0.359 (inactive) | -3.4e-05 (inactive) | 0.00584 (inactive) | inactive | 14.4% (inactive) | 21.2% (inactive)
COCCCN1C(=O)C(=O)/C(=C(/O)c2ccc(OC)cc2)C1c1ccc(O)c(OC)c1 (stereo not given) | 499 | -14.9% (inactive) | -10% (inactive) | 101 | 25.3% (inactive) | 98.6 | -0.39 (inactive) | -2.6e-05 (inactive) | 0.00521 (inactive) | inactive | 4.25% (inactive) | -6.14% (inactive)
COc1ccc(N2C(=O)c3cccc4cccc(c34)C2=O)nn1 | 345 | 1.5% (inactive) | 4.9% (inactive) | 105 | -81.4% (inactive) | 114 | -0.421 (inactive) | -2.8e-05 (inactive) | 0.00401 (inactive) | inactive | 9.08% (inactive) | 20.4% (inactive)
O=C(NC1CCCCC1NC(=O)c1ccco1)c1ccco1 (stereo not given) | 726 | 10.2% (inactive) | -7.6% (inactive) | 108 | 65.3% (inactive) | 112 | -0.384 (inactive) | -1.6e-05 (inactive) | 0.00439 (inactive) | inactive | -10.8% (inactive) | -8.21% (inactive)
CC(N)C12CC3CC(C1)CC(C(C)N)(C3)C2 (stereo not given) | 394 | 3% (inactive) | -16.2% (inactive) | 102 | -14.3% (inactive) | 103 | -0.38 (inactive) | -6.5e-05 (inactive) | 0.00438 (inactive) | inactive | 13.4% (inactive) | 13.6% (inactive)
